# Reference: ChEMBL document CHEMBL1151853, “Synthesis, configurational stability and stereochemical biological evaluations of (S)- and (R)-5-hydroxythalidomides” (Bioorg Med Chem Lett, 2009)
# The source made the active and inactive calls. No cut-off for these calls is given here.
# How the values were obtained:
# HUVEC [1] = assay: Antiangiogenic activity against VEGF-induced HUVEC assessed as tube joint at 100 uM after 11 days after 11 days by BCIP/NBT visualization assay; format: functional, cell-based; conditions: Homo sapiens
# Outline: (§1)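 HUVECs co-cultured with fibroblasts (angiogenesis kit) grown with test drug at 30 or 100 μM plus VEGF-A 10 ng/ml for 11 days. Fixed in 70% ethanol, then mouse anti-human CD31 (1:4000, 1 h, 37 °C) and AP-conjugated goat anti-mouse IgG (1:500, 1 h, 37 °C), developed with BCIP/NBT. Mean ± S.E.M.; VEGF n = 9, VEGF + compound n = 3; Dunnett's test versus VEGF.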
# HUVEC [2] = assay: Antiangiogenic activity against VEGF-induced HUVEC assessed as tube path at 100 uM after 11 days after 11 days by BCIP/NBT visualization assay; format: functional, cell-based; conditions: Homo sapiens; outline: as §1
# MCF7 = assay: Cytotoxicity against human MCF7 cells assessed as cell viability at 100 ug/ml after 72 hrs by MTT assay; format: functional; conditions: MCF7, 72 h, read-out: Activity
# [3] = Cytotoxicity against human HS-Sultan cells assessed as cell viability at 100 ug/ml after 72 hrs by MTT assay; format: functional; conditions: read-out: Activity
# HUVEC [4] = assay: Antiangiogenic activity against VEGF-induced HUVEC assessed as tube area at 100 uM after 11 days by BCIP/NBT visualization assay; format: functional, Homo sapiens; outline: as §1
# HUVEC [5] = assay: Antiangiogenic activity against VEGF-induced HUVEC assessed as tube length at 100 uM after 11 days after 11 days by BCIP/NBT visualization assay; format: functional, cell-based; conditions: Homo sapiens; outline: as §1
# KB = assay: Cytotoxicity against human KB cells assessed as cell viability at 100 ug/ml after 72 hrs by MTT assay; format: functional; conditions: read-out: Activity
# IM-9 = assay: Cytotoxicity against human IM9 cells assessed as cell viability at 100 ug/ml after 72 hrs by MTT assay; format: functional; conditions: IM-9, 72 h, read-out: Activity
# [6] = Stability assessed as half life at pH 6.24; format: physicochemical; conditions: buffer
# [7] = Stability assessed as half life at pH 8.78; format: physicochemical; conditions: buffer
# [8] = Stability assessed as half life at pH 7.23; format: physicochemical; conditions: buffer
half-life [6] [h],half-life [7] [h],half-life [8] [h],Compound,Activity (HUVEC [1]),Activity (HUVEC [2]),viability at 100 µg/mL (MCF7) [%],viability at 100 µg/mL [3] [%],Activity (HUVEC [4]) [%],Activity (HUVEC [5]),viability at 100 µg/mL (KB) [%],viability at 100 µg/mL (IM-9) [%]
,,,O=C1CCC(N2C(=O)c3ccccc3C2=O)C(=O)N1 (racemic) [THALIDOMIDE],inactive,inactive,86.5,85.9,<60,inactive,92.2,107
,,,O=C1CC[C@@H](N2C(=O)c3ccccc3C2=O)C(=O)N1,inactive,inactive,89.8,75.6,>70,inactive,96.9,87.1
27.8,2.6,5.1,O=C1CC[C@H](N2C(=O)c3ccccc3C2=O)C(=O)N1,,,81.3,88.6,<60,,95.6,93.5
